Experimental data published in ChEMBL document CHEMBL4364256, “Design, synthesis and biological evaluation of antimicrobial diarylimine and -amine compounds targeting the interaction between the bacterial NusB and NusE proteins” (Eur J Med Chem, 2019).
≈ marks a conversion by molar mass, not a printed value.

Columns and labels:
[1] = system: Bacillus subtilis; test: Inhibition of N-terminal LgBiT-fused Bacillus subtilis NusB expressed in Escherichia coli BL21(DE3)pLysS interaction with C- terminal SmBiT-fused Bacillus subtilis NusE expressed in Escherichia coli BL21(DE3)pLysS at 100 uM preincubated for 10 mins followed by NusE addition and measured after 10 mins by nano-glo luciferase assay relative to control
Procedure, shortened: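 NusB and NusE were mixed 1:1 at 1 µM in PBS, with compound at 100 µM. The read-out was percent inhibition of the NusB-NusE interaction.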

[2] = system: Enterococcus faecium; test: Antimicrobial activity against Enterococcus faecium ATCC 19433 incubated for 20 hrs by microdilution method; assay type: functional; settings: ATCC 19433, 20 h
Procedure, shortened: (§1)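 Broth microdilution MIC testing done following CLSI guidelines.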

[3] = system: Streptococcus pneumoniae; test: Antimicrobial activity against Streptococcus pneumoniae ATCC 49619 incubated for 20 hrs by microdilution method; assay type: functional; settings: ATCC 49619, 20 h; procedure, shortened: as §1
[4] = system: Acinetobacter baumannii; test: Antimicrobial activity against Acinetobacter baumannii ATCC 19606 incubated for 20 hrs by microdilution method; assay type: functional; settings: ATCC 19606 = CIP 70.34 = JCM 6841, 20 h; procedure, shortened: as §1
[5] = system: Pseudomonas aeruginosa; test: Antimicrobial activity against Pseudomonas aeruginosa ATCC 27853 incubated for 20 hrs by microdilution method; assay type: functional; settings: ATCC 27853, 20 h; procedure, shortened: as §1
[6] = system: Staphylococcus aureus; test: microbe, parasite or virus in culture; settings: ATCC 25923, 20 h
[7] = system: Staphylococcus aureus; test: microbe, parasite or virus in culture; settings: ATCC 29213, 20 h
[8] = microbe, parasite or virus in culture; settings: Enterobacter cloacae, ATCC 13047, 20 h

inhibition [1]	MIC [2]	MIC [3]	MIC [4]	MIC [5]	MIC [6]	MIC [7]	MIC [8]	Structure (SMILES)
44.7%	32 µg/mL (≈ 122 µM)	8 µg/mL (≈ 30.5 µM)	> 256 µg/mL	> 256 µg/mL	64 µg/mL (≈ 244 µM)	32 µg/mL (≈ 122 µM)	> 256 µg/mL	C#Cc1cccc(NCc2cc(CC#N)ccc2O)c1
50.8%	> 256 µg/mL	> 256 µg/mL	> 256 µg/mL	> 256 µg/mL	> 256 µg/mL	> 256 µg/mL	> 256 µg/mL	O=C(O)c1cccc(NCc2cc([N+](=O)[O-])ccc2O)c1
50%	256 µg/mL (≈ 925 µM)	64 µg/mL (≈ 231 µM)	> 256 µg/mL	> 256 µg/mL	8 µg/mL (≈ 28.9 µM)	32 µg/mL (≈ 116 µM)	> 256 µg/mL	O=[N+]([O-])c1ccc(O)c(/C=N/c2ccc(Cl)cc2)c1
58.2%	> 256 µg/mL	> 256 µg/mL	> 256 µg/mL	> 256 µg/mL	> 256 µg/mL	> 256 µg/mL	> 256 µg/mL	O=[N+]([O-])c1ccc(O)c(CNC2CCCCC2)c1
40.4%	> 256 µg/mL	> 256 µg/mL	> 256 µg/mL	> 256 µg/mL	> 256 µg/mL	> 256 µg/mL	> 256 µg/mL	C#Cc1cccc(/N=C/c2cc([N+](=O)[O-])ccc2OC)c1
25.7%	> 256 µg/mL	> 256 µg/mL	> 256 µg/mL	> 256 µg/mL	256 µg/mL (≈ 1160 µM)	> 256 µg/mL	> 256 µg/mL	C#Cc1cccc(/N=C/c2ccccc2O)c1
64.8%	64 µg/mL (≈ 258 µM)	16 µg/mL (≈ 64.4 µM)	> 256 µg/mL	> 256 µg/mL	32 µg/mL (≈ 129 µM)	32 µg/mL (≈ 129 µM)	> 256 µg/mL	C#Cc1cccc(NCc2cc(C#N)ccc2O)c1
66.7%	> 256 µg/mL	128 µg/mL (≈ 492 µM)	> 256 µg/mL	> 256 µg/mL	64 µg/mL (≈ 246 µM)	128 µg/mL (≈ 492 µM)	> 256 µg/mL	O=[N+]([O-])c1ccc(O)c(CNc2cccc(O)c2)c1
52.2%	> 256 µg/mL	> 256 µg/mL	256 µg/mL (≈ 961 µM)	> 256 µg/mL	256 µg/mL (≈ 961 µM)	256 µg/mL (≈ 961 µM)	> 256 µg/mL	C#Cc1cccc(/N=C/c2cc(O)ccc2[N+](=O)[O-])c1

Continued, compound first:

Structure (SMILES)	inhibition [1]	MIC [2]	MIC [3]	MIC [4]	MIC [5]	MIC [6]	MIC [7]	MIC [8]
O=[N+]([O-])c1ccc(O)c(/C=N/c2ccccc2)c1	39.2%	> 256 µg/mL	32 µg/mL (≈ 132 µM)	256 µg/mL (≈ 1060 µM)	> 256 µg/mL	4 µg/mL (≈ 16.5 µM)	16 µg/mL (≈ 66.1 µM)	> 256 µg/mL
O=[N+]([O-])c1ccc(O)c(CNc2cccc3ccccc23)c1	47.4%	16 µg/mL (≈ 54.4 µM)	16 µg/mL (≈ 54.4 µM)	256 µg/mL (≈ 870 µM)	> 256 µg/mL	4 µg/mL (≈ 13.6 µM)	4 µg/mL (≈ 13.6 µM)	> 256 µg/mL
C#Cc1cccc(NCc2cccc([N+](=O)[O-])c2)c1	33.1%	> 256 µg/mL	> 256 µg/mL	> 256 µg/mL	> 256 µg/mL	> 256 µg/mL	> 256 µg/mL	> 256 µg/mL
C#Cc1cccc(/N=C/c2cc([N+](=O)[O-])cc(Br)c2O)c1	74.1%	> 256 µg/mL	128 µg/mL (≈ 371 µM)	256 µg/mL (≈ 742 µM)	> 256 µg/mL	32 µg/mL (≈ 92.7 µM)	32 µg/mL (≈ 92.7 µM)	> 256 µg/mL
O=[N+]([O-])c1ccc(O)c(/C=N/c2ccc(C(F)(F)F)cc2)c1	68.9%	256 µg/mL (≈ 825 µM)	16 µg/mL (≈ 51.6 µM)	256 µg/mL (≈ 825 µM)	> 256 µg/mL	8 µg/mL (≈ 25.8 µM)	16 µg/mL (≈ 51.6 µM)	> 256 µg/mL
C#Cc1cccc(/N=C/c2cc(CC#N)ccc2O)c1	49.9%	> 256 µg/mL	> 256 µg/mL	64 µg/mL (≈ 246 µM)	> 256 µg/mL	256 µg/mL (≈ 983 µM)	> 256 µg/mL	> 256 µg/mL
C#Cc1cccc(NCc2ccccc2O)c1	20.3%	> 256 µg/mL	> 256 µg/mL	> 256 µg/mL	> 256 µg/mL	> 256 µg/mL	> 256 µg/mL	> 256 µg/mL
O=[N+]([O-])c1ccc(O)c(CNc2ccc(Cl)cc2)c1	53.6%	32 µg/mL (≈ 115 µM)	16 µg/mL (≈ 57.4 µM)	> 256 µg/mL	256 µg/mL (≈ 919 µM)	8 µg/mL (≈ 28.7 µM)	4 µg/mL (≈ 14.4 µM)	128 µg/mL (≈ 459 µM)
